Measured values published in ChEMBL document CHEMBL1143180, “Imidazolyl benzimidazoles and imidazo[4,5-b]pyridines as potent p38alpha MAP kinase inhibitors with excellent in vivo antiinflammatory properties” (Bioorg Med Chem Lett, 2008).

How the values were obtained:
[1] = target: Mitogen-activated protein kinase 14 (Mus musculus, UniProt P47811); test: Inhibition of mouse p38alpha in anisomycin-stimulated RAW 264.7 cells by ELISA; format: cell-based
Procedure, shortened: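 Cell-based ELISA: RAW 264.7 cells pretreated with compound, then stimulated with anisomycin; p38α activity detected by antibody to phospho-MAPKAPK-2 (Thr334), a residue phosphorylated specifically by p38α. Minimum significant ratio 2.8.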

[2] = tested on: Macrophage; test: Inhibition of LPS-stimulated TNFalpha production in mouse peritoneal macrophages; format: functional, cell-based
Procedure, shortened: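 Murine peritoneal macrophages stimulated with LPS while exposed to test compound; TNFα release measured as functional read-out. Cell assay minimum significant ratio 2.8.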

[3] = target: Mitogen-activated protein kinase 14 (Homo sapiens, UniProt Q16539); test: Inhibition of human recombinant p38alpha
Chain of Mitogen-activated protein kinase 14 (Homo sapiens, UniProt Q16539) (Q16539 whole entry): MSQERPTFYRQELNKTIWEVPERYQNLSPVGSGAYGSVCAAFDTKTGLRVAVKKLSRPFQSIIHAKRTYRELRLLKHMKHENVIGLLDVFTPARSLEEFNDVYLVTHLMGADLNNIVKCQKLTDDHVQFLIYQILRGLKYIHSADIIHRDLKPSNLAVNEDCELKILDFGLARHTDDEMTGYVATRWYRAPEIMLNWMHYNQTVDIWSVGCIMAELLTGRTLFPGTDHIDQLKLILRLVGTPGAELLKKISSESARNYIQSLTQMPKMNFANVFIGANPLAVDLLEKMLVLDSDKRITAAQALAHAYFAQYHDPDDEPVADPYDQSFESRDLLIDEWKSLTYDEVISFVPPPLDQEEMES

[4] = Half life in rat at 10 mg/kg, po; format: ADME, organism-based; design: dose 10 mg/kg, route oral; details: in vivo
Procedure, shortened: (§1)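 Rats dosed orally at 10 mg/kg; plasma exposure reported as AUC0-inf and terminal half-life.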

[5] = tested on: Mus musculus; test: Inhibition of LPS-stimulated TNFalpha production in po dosed BALB/c mouse; format: functional
[6] = tested on: Rattus norvegicus; test: Antiinflammatory activity against collagen-induced arthritis rat model assessed as effect on histopathology scores administered orally twice daily for 14 days; format: functional
Procedure, shortened: (§2)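 Rat collagen-induced arthritis, 14-day chronic model; activity scored by paw swelling and by histopathology (bone erosion, cartilage destruction); TMED50 derived from dose response.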

[7] = AUC (0 to infinity) in rat at 10 mg/kg, po; format: ADME, organism-based; design: time infinity, dose 10 mg/kg, route oral; details: plasma; procedure, shortened: as §1
[8] = tested on: Rattus norvegicus; test: Antiinflammatory activity against collagen-induced arthritis rat model assessed as inhibition of paw swelling administered orally twice daily for 14 days; format: functional; procedure, shortened: as §2

Chain of Mitogen-activated protein kinase 14 (Mus musculus, UniProt P47811) (P47811 whole entry): as the sequence (Q16539 whole entry) above, with L48H, T263A counted along it

SMILES	IC50 [1]	IC50 [2]	IC50 [3]	half-life [4]	TMED50 [5]	TMED50 [6]	AUC(0-inf) [7]	TMED50 [8]
CC(C)Cn1cnc2ccc(-c3[nH]c(-c4c(F)cccc4F)nc3-c3ccccc3)nc21	0.0697 µM	0.0267 µM	0.0045 µM	–	–	–	–	–
CC(C)S(=O)(=O)n1c(N)nc2ccc(-c3[nH]c(-c4ccc(Cl)cc4)nc3-c3ccccc3)cc21	0.376 µM	0.071 µM	0.0347 µM	–	–	–	–	–
Cc1nc2ccc(-c3[nH]c(-c4c(F)cccc4F)nc3-c3ccccc3)cc2n1CC(C)C	–	0.338 µM	0.0112 µM	–	–	–	–	–
CC(C)S(=O)(=O)n1c(N)nc2ccc(-c3[nH]c(-c4c(Cl)cccc4C(F)(F)F)nc3-c3ccccc3)cc21	0.398 µM	0.0019 µM	0.0085 µM	–	–	–	–	–
CC(C)S(=O)(=O)n1c(N)nc2ccc(-c3nc(-c4c(Cl)cccc4Cl)[nH]c3-c3ccc(F)cc3)cc21	0.0275 µM	0.0053 µM	0.0067 µM	–	–	–	–	–
CC(C)S(=O)(=O)n1c(N)nc2ccc(-c3[nH]cnc3-c3ccccc3)cc21	0.195 µM	0.0318 µM	–	–	–	–	–	–
CC(C)S(=O)(=O)n1c(N)nc2ccc(-c3[nH]c(C(C)(C)C)nc3-c3ccc(F)cc3F)cc21	0.0262 µM	0.0062 µM	–	8 h	2.2 mg/kg	8.1 mg/kg	14.6 µM·h	1.5 mg/kg
CC(C)S(=O)(=O)n1c(N)nc2ccc(-c3[nH]c(-c4c(F)cccc4F)nc3-c3ccccc3)cc21	0.0457 µM	0.0103 µM	–	5 h	5.2 mg/kg	>30 mg/kg	5.5 µM·h	>30 mg/kg
CC(C)Cn1c(N)nc2ccc(-c3[nH]c(-c4c(F)cccc4F)nc3-c3ccccc3)cc21	0.0783 µM	0.0475 µM	0.0099 µM	–	–	–	–	–
CC(C)S(=O)(=O)n1c(N)nc2ccc(-c3nc(-c4c(Cl)cccc4Cl)[nH]c3-c3ccccc3)cc21	0.0389 µM	0.0026 µM	–	–	–	–	–	–
CC(C)Cn1c(N)nc2ccc(-c3[nH]c(-c4c(F)cccc4F)nc3-c3ccccc3)nc21	0.035 µM	0.0013 µM	0.0025 µM	–	–	–	–	–
CC(C)S(=O)(=O)n1c(N(C)Cc2ccccc2)nc2ccc(-c3[nH]c(-c4c(F)cccc4F)nc3-c3ccccc3)cc21	–	0.234 µM	2.49 µM	–	–	–	–	–
CC(C)Cn1cnc2ccc(-c3[nH]c(-c4c(Cl)cccc4Cl)nc3-c3ccccc3)nc21.CS(=O)(=O)O	0.0647 µM	0.0017 µM	0.0037 µM	4 h	<2.5 mg/kg	>30 mg/kg	29.9 µM·h	15 mg/kg
CC(C)S(=O)(=O)n1c(N)nc2ccc(-c3[nH]c(-c4c(F)cccc4F)nc3-c3ccccc3)nc21	0.298 µM	0.0037 µM	0.0035 µM	–	–	–	–	–
CC(C)(C)Cn1cnc2ccc(-c3[nH]c(C(C)(C)C)nc3-c3ccc(F)cc3F)nc21	0.0207 µM	0.0241 µM	–	–	–	–	–	–
CC(C)S(=O)(=O)n1c(N)nc2ccc(-c3[nH]c(-c4c(F)cccc4Cl)nc3-c3ccccc3)cc21	0.0745 µM	0.0112 µM	0.0145 µM	–	–	–	–	–
CCNc1nc2ccc(-c3[nH]c(-c4c(F)cccc4F)nc3-c3ccccc3)cc2n1S(=O)(=O)C(C)C	–	0.527 µM	0.156 µM	–	–	–	–	–
Cc1nc(-c2ccc(F)cc2)c(-c2ccc3nc(N)n(S(=O)(=O)C(C)C)c3c2)[nH]1	0.225 µM	0.104 µM	0.0071 µM	–	–	–	–	–
CC(C)Cn1cnc2ccc(-c3[nH]c(-c4c(F)cccc4F)nc3-c3ccccc3)cc21	–	0.0519 µM	0.0162 µM	–	–	–	–	–
Cc1nc(-c2ccccc2)c(-c2ccc3nc(N)n(S(=O)(=O)C(C)C)c3c2)[nH]1	–	0.186 µM	0.0204 µM	–	–	–	–	–
CC(C)S(=O)(=O)n1c(N)nc2ccc(-c3[nH]c(-c4ccncc4)nc3-c3ccccc3)cc21	0.0623 µM	0.0141 µM	0.0061 µM	–	–	–	–	–
CC(C)S(=O)(=O)n1c(N)nc2ccc(-c3nc(-c4ccccc4C(F)(F)F)[nH]c3-c3ccccc3)cc21	0.284 µM	0.0331 µM	0.0261 µM	–	–	–	–	–
Nc1nc2ccc(-c3[nH]c(-c4c(F)cccc4F)nc3-c3ccccc3)cc2n1-c1ccccc1	–	–	0.158 µM	–	–	–	–	–
Cc1nc(-c2ccc(F)cc2F)c(-c2ccc3nc(N)n(S(=O)(=O)C(C)C)c3c2)[nH]1	0.0597 µM	0.0465 µM	0.0088 µM	–	–	–	–	–
Fc1cccc(F)c1-c1nc(-c2ccccc2)c(-c2ccc3nc[nH]c3c2)[nH]1	0.766 µM	0.419 µM	0.0884 µM	–	–	–	–	–
CCNc1nc2ccc(-c3[nH]c(-c4c(F)cccc4F)nc3-c3ccccc3)cc2[nH]1	–	0.493 µM	0.0564 µM	–	–	–	–	–
CC(C)(C)Cn1c(N)nc2ccc(-c3[nH]c(-c4c(F)cccc4F)nc3-c3ccccc3)nc21	–	< 0.009 µM	0.0064 µM	–	–	–	–	–
Nc1nc2ccc(-c3[nH]c(-c4c(F)cccc4F)nc3-c3ccccc3)cc2[nH]1	–	1.33 µM	0.131 µM	–	–	–	–	–
CC(C)(C)Cn1c(N)nc2ccc(-c3[nH]c(-c4c(F)cccc4F)nc3-c3ccccc3)cc21	0.126 µM	0.0035 µM	0.006 µM	–	–	–	–	–
